Assay results of several laboratories.
Target: Casein kinase II subunit alpha' (CSNK2A2, Homo sapiens, UniProt P19784)

SMILES | observed | technique | tested at | remaining binding
C[C@@H]1CCN(c2nccc(-c3cnn4ncccc34)n2)C1 | binding |  | 1 µM | 60%
O=C(NS(=O)(=O)c1ccc(NCC2CCOCC2)c([N+](=O)[O-])c1)c1ccc(N2CCN(Cc3ccc(C(F)(F)F)cc3-c3ccc(Cl)cc3)CC2)cc1Oc1cnc2[nH]ccc2c1 | cell-free assay | competition with immobilised ligand | 1 µM | 100%
COc1cnc(Nc2cccc(S(N)(=O)=O)c2)nc1N1CCN(c2ccccc2)C(=O)C1 | binding | competition with immobilised ligand | 1 µM | 86%
Cc1cnc(Nc2ccc(C(=O)N3CCC(N4CCCC4)CC3)cc2)nc1-c1cc2ccccc2s1 | binding | competition with immobilised ligand | 1 µM | 0%
O=C(Nc1c[nH]nc1C(=O)NC1CCNCC1)c1cc(F)cc(F)c1 | binding | competition with immobilised ligand | 1 µM | 100%
CCOCCn1cc(C(=O)Nc2ccc(-n3nc(-c4cccnc4)cc3C(F)(F)F)cn2)ccc1=O | cell-free assay | competition with immobilised ligand | 1 µM | 100%
CN(C)c1ncc(F)c(-c2cnn3ncccc23)n1 | binding |  | 1 µM | 100%
c1cncc(-c2cccc(Nc3nccc(NC4CCCCC4)n3)c2)c1 | binding | competition with immobilised ligand | 10 µM | 65%
FC(F)(F)Oc1cccc(-c2cnc3ccc(-c4ccncc4)nn23)c1 | cell-free assay | competition with immobilised ligand | 5 µM | 23%
CNC(=O)[C@@H]1CC[C@@H](n2c(-c3ccc4cnccc4c3)nc3ccc(C(=O)NCc4cccc(C(N)=O)c4)cc32)C1 | binding | competition with immobilised ligand | 1 µM | 100%
COc1ccnn2ncc(-c3ccnc(N(C)C)n3)c12 | binding |  | 1 µM | 61%
O=C(c1ccc(Nc2nccc(-c3cc4ccccc4s3)n2)cc1)N1CCC(N2CCCC2)CC1 | binding | competition with immobilised ligand | 1 µM | 1.8%
Cc1cc(C)c(-n2ccn3nc(-c4cccnc4)cc23)cc1NC(=O)c1cc(C#N)cc(S(F)(F)(F)(F)F)c1 | cell-free assay | competition with immobilised ligand | 0.1 µM | 82.4%
C[C@@H](c1ccc(-n2cnc3c(N)ncnc32)cc1)N1CCc2nn(C)c(Cc3ccccc3)c2C1=O | binding | competition with immobilised ligand | 0.1 µM | 86%
O=C(N1CCS(=O)(=O)CC1)N1C[C@H](c2ccc(OC(F)(F)F)cc2)C[C@H](c2nc(C3CC3)no2)C1 | cell-free assay | competition with immobilised ligand | 1 µM | 100%
CN(C)c1nccc(-c2cnn3ncccc23)n1 | binding |  | 1 µM | 39%
COc1cc(-c2cn(C3CCc4ccccc4N(CC(F)(F)F)C3=O)nn2)ccc1-n1ccc(C)n1 (stereo not shown) | cell-free assay | competition with immobilised ligand | 1 µM | 84%
N[C@H]1CCN(c2nccc(-c3cnn4ncccc34)n2)C1 | binding |  | 1 µM | 88%
CC1=C(C#N)[C@@H](c2ccc3[nH]nc(C)c3c2)C(C#N)=C(c2ccc(Cl)cc2)N1 | cell-free assay | competition with immobilised ligand | 1 µM | 100%
CN(C)c1nccc(-c2cnc3ncccn23)n1 | binding |  | 1 µM | 24%
O=C(c1ccc(Nc2ncc(Cl)c(-c3cc4ccccc4s3)n2)cc1)N1CCC(N2CCCC2)CC1 | binding | competition with immobilised ligand | 1 µM | 0.1%
CN(C)C(=O)Cn1cc(-c2nc(C3(c4ccc(-c5cnc(N)nc5)cc4)CC3)no2)cn1 | cell-free assay | competition with immobilised ligand | 1 µM | 100%
